Jurkat NFkB inh – inhibitors of the PMA/ionomycin-induced NF-kB reporter in Jurkat cells. PMA/ionomycin-induced NF-kB luciferase reporter, luminescence. inhibition, % at 4 µM. AID 435003. 330,000 tested, 0.53% active; in the data active = inhibition above about 50%
UPR CHOP act – apoptotic UPR (CHOP) activation; 330,000 tested, 0.34% active; CHO-CHOP luciferase reporter, luminescence; percent of tunicamycin response over DMSO baseline; AID 449763; activation, % at 10 µM;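 active = at 10 µM dose, activation of 40% or more, normalized to positive control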;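 also: 100% = tunicamycin at 10 µg/mL and 0% = DMSO alone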
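assay system = CHO CHOP reporter cells | amount = 500 CHO-CHOP cells per well | buffer or medium = F12 with 10% FBS | incubation = 16-18 h cell attachment, then 6 h compound exposure, 37 °C | detection = luminescence read with Steady-Glo | read-out = percent activation relative to tunicamycin control | controls = tunicamycin high control, DMSO low control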
CHOP inhibitor – blocks CHOP induction under ER stress | CHO-K1 CHOP-promoter luciferase, tunicamycin-induced, 15-18 h | 220,000 tested, 3.8% active | inhibition, % at 10 µM;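 active = compounds that reduced the stress-induced luciferase reporter signal by more than about 70% of percent inhibition, limit read from the data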;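 also: 0% = tunicamycin plus vehicle and 100% = wells without tunicamycin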
697 NFkB inh – lowers PMA/ionomycin-induced NF-kB signal in 697 B cells | 697 B-cell NF-kB luciferase reporter, 16 h | inhibition, % at 4 µM | 330,000 tested, 0.33% active | AID 435022; in the data active = inhibition above about 35%
UPR XBP1 act – adaptive UPR (XBP1) activation | 330,000 tested, 0.33% active | AID 463104 | activation, % at 20 µM | CHO-XBP1 luciferase reporter, IRE1-XBP1 UPR activation, luminescence; percent of tunicamycin response, DMSO as zero;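 active = versus positive control, 20 µM dose yields 30% or more activation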;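 also: 100% = tunicamycin at 10 µg/mL and 0% = DMSO only wells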
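assay system = CHO-XBP1 luciferase reporter cells | amount = 1000 cells/well | buffer or medium = F12 plus 10% FBS | compound dosing = single point, 20 µM final compound, 1% DMSO | incubation = 16-18 h cell attachment at 37 °C, then 6 h compound exposure | detection = Steady-Glo luminescence read | controls = tunicamycin 10 µg/mL and vehicle-only wells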
Jurkat NFkB conf – inhibitors of the PMA/ionomycin-induced NF-kB reporter in Jurkat cells, retest; shares compounds with Jurkat NFkB inh; Jurkat NF-kB luciferase, 16 h; inhibition, % at 4 µM; 2,700 tested, 27% active;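 active = inhibition reaching about 45% at 4 µM in either replicate, limit read from the data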;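 also: plate controls were PMA/ionomycin stimulated DMSO wells for no effect and unstimulated DMSO wells for full effect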
* = called active by the depositor; . = not tested or not shown. Shown is part of a subset that was picked to be rich in hits.

SMILES | Jurkat NFkB inh | UPR CHOP act | CHOP inhibitor | 697 NFkB inh | UPR XBP1 act | Jurkat NFkB conf
CCN1/C(=C/c2cccc[n+]2C)Sc2ccc(OC)cc21 | 72* | 0 | . | -9 | -1 | -5
CCN(C(=O)COC(=O)CCNS(=O)(=O)c1ccccc1F)c1c(N)n(Cc2ccccc2)c(=O)[nH]c1=O | 6 | 2 | . | 16 | 1 | .
O=C(N/N=C/c1ccccn1)c1ccc(NC(=O)c2ccccc2Cl)cc1 | 10 | 2 | . | 29 | 1 | .
CCCCc1ccc(NC(=O)C(=O)NCCN2CCN(Cc3ccc([N+](=O)[O-])cc3)CC2)cc1 | 51* | 4 | 52 | 17 | 6 | 59*
O=C(Nc1ccc(Cl)cc1Cl)c1ccc2c(c1)OCCO2 | -167 | -1 | . | -241 | -4 | -95
CCCCC(=O)N(CCOC)c1nnc(-c2cccnc2)s1 | -7 | 1 | -11 | 0 | -5 | .
Cc1cc(OCC(=O)N2CCCC2)cc(C)c1Cl | 3 | 8 | 10 | -1 | 2 | .
CC(C)(C)NC(=O)NC(=O)COc1ccc(Br)cc1Br | -210 | 3 | 83* | -201 | -3 | -101
Cc1cn2c(=O)c(C(=O)N3CCN(c4ccccc4Cl)CC3)cnc2s1 | 10 | 0 | . | 6 | -3 | .
CCCCOc1ccc(-c2csc(N)n2)cc1[N+](=O)[O-] | -167 | 8 | 36 | -86 | 4 | 4
Nc1nc(-c2ccc3ccccc3c2)cs1 | -159 | 2 | -1 | -114 | 5 | -20
Cc1cc(NC(=O)CSc2nc3ccccc3c(=O)n2C2CCCC2)no1 | 64* | 0 | . | 15 | 23 | 51*
COc1ccc(CN2CCN(CCSc3ccc(C)cc3)CC2)c(OC)c1OC | 0 | -2 | . | -8 | -2 | .
Nc1ccccc1C#CC(=O)c1ccccc1 | 52* | -5 | . | -109 | -8 | 13
Cc1ccc(S(=O)(=O)Nc2ccsc2C#N)cc1 | 1 | -2 | . | 18 | -6 | .
Cc1nn(-c2ccccc2)c(C)c1/C=N/NC(=O)c1cc(-c2ccc(Br)s2)[nH]n1 | 62* | 3 | 70* | -19 | 15 | 28
Cc1cccc(C)c1OCCSc1nc2ccccc2n1CC(=O)O | 7 | 2 | . | -12 | -3 | .
COc1ccccc1NC(=O)OC(C)c1ccc(Cl)cc1 (centres undefined) | -14 | -1 | . | 15 | 4 | .
Nc1nc(Cl)cc(N2CCC(c3cc(-c4ccc(Cl)cc4)n[nH]3)CC2)n1 | 70* | 11 | 61 | -8 | 4 | 63*
Cc1cc(C)cc(NC2=NC3(CCCCC3)N=C(N)N2)c1 | 66* | -2 | . | -2 | 1 | 12
C=CCn1cccc(C(=O)Nc2ccc(N(C)C)cc2)c1=O | -22 | 4 | . | -41 | 6 | .
S=C1NCCc2ccc(Cl)cc2C1c1ccccc1Cl (centres undefined) | -17 | -1 | -3 | -21 | -1 | .
CCOC(=O)c1c(NC(N)=O)sc(C)c1C | -7 | 0 | 55 | 20 | 2 | .
N#CCC(CNc1ncc(C(F)(F)F)cc1Cl)OC(=O)c1cccc([N+](=O)[O-])c1 (centres undefined) | 66* | 0 | 38 | 16 | 3 | 14
COc1ccc(S(=O)(=O)N2CCC(Nc3ccccc3Cl)CC2)cc1 | 6 | 0 | . | 21 | -3 | .
SMILES | Jurkat NFkB inh | UPR CHOP act | CHOP inhibitor | 697 NFkB inh | UPR XBP1 act | Jurkat NFkB conf
CCOC(=O)c1c(C)[nH]c(C(=O)N/N=C/c2ccc(Br)cc2)c1C | 79* | -1 | 25 | -72 | 9 | 46
COc1ccc(S(=O)(=O)Nc2cc3c4c(c2)CC(=O)N4CCC3)cc1C | 17 | 1 | . | -11 | 1 | .
CCOc1ccc(-c2cc(C(=O)N3CCN(c4ccccn4)CC3)c3ccccc3n2)cc1 | 47 | 2 | . | -142 | 12 | .
Clc1ccc(N2CCN(/N=C/c3cccnc3)CC2)cc1 | 7 | 2 | . | -3 | 4 | .
COc1ccc(-n2cc(-c3ccc(C)cc3)[n+]3c2SCC3)cc1 | 60* | 2 | -17 | 23 | -2 | 56*
COc1ccc(OCC(=O)Nc2ccccc2N2CCCCC2)cc1 | 64* | 3 | . | 4 | 4 | 47
CC1CCN(Cc2nnc(-c3cccc(Br)c3)o2)CC1 | -16 | 4 | . | -21 | 4 | .
CSc1nc(N(C)NC(=O)c2ccc(F)cc2)c2ccccc2n1 | 51* | -3 | 27 | -1 | 0 | 33
CCn1c(=O)c(C(=O)Nc2ccccc2)c(O)c2ccccc21 | -23 | 1 | . | -21 | -1 | .
Cc1ccc(NC(=O)C(=O)NCc2ccc(/C=C(/C#N)C(=O)NCc3cccnc3)o2)cc1 | 1 | 1 | 35 | 18 | -2 | .
COC(=O)/C(=C\Nc1ccc(Cl)cc1Cl)NC(=O)c1ccc(OC)cc1 | 66* | 2 | 26 | -2 | 0 | -1
O=C(CSc1nnc(Cn2nnc3ccccc32)o1)N(Cc1ccc(F)cc1)c1ccccc1 | 57* | 5 | . | 20 | -8 | 61*
Cc1ccccc1NC(=O)c1ccccc1NC(=O)c1cccs1 | 8 | -1 | . | 10 | 1 | .
COc1cccc(-c2cc(=O)c3cc(NC(=O)c4ccccc4)ccc3[nH]2)c1 | 90* | 0 | -43 | -60 | 19 | 52*
COC(=O)c1cn(NC(=O)c2cc([N+](=O)[O-])ccc2F)c(=O)c2ccccc12 | 97* | -1 | 57 | -103 | -2 | 90*
CNc1oc(-c2ccc(F)cc2)nc1S(=O)(=O)c1ccccc1 | 8 | 1 | . | 15 | 0 | .
Cc1ccc(N(C(=O)CS(=O)CC(=O)Nc2ccc(F)cc2)C(C)C(=O)NC(C)(C)C)cc1 (centres undefined) | -28 | 1 | . | -2 | -3 | .
CCc1nc(Sc2nnnn2-c2ccccc2)c2c3c(sc2n1)CCCC3 | -2 | 1 | 9 | -4 | 0 | .
Cc1cccc(CN2CCC(CNC(=O)Cn3ncc4c([nH]c5ccccc54)c3=O)CC2)c1 | 16 | 1 | . | -10 | -3 | .
CCCCn1cnc2c(sc3nc4c(cc32)CSC(C)(C)C4)c1=O | -150 | 4 | 14 | -130 | 1 | -78
CC(C)(C)NC(=O)C[C@H]1C[C@H](C(=O)N2CCCCC2)[C@@]2(C)c3[nH]c4ccc(Cl)cc4c3CCN2C1=O | . | 2 | . | -4 | 1 | .
Cc1cc(C(=O)Nc2ccc3c(c2)OCCO3)ccc1[N+](=O)[O-] | -160 | -1 | . | -72 | -9 | -82
Cc1ccc2nc(-c3ccc(NC(=O)C(C)Sc4nncs4)cc3)sc2c1 (centres undefined) | -167 | 2 | . | -163 | 3 | -36
Cc1ccc(-c2nc(NC(=O)CSc3ccc4ccccc4n3)ns2)cc1 | -4 | -1 | 35 | -12 | 3 | .

Assay outcomes as filed in PubChem BioAssay.
